The text below walks through data of ChEMBL document CHEMBL4680373, “Evaluation of 5-(Trifluoromethyl)-1,2,4-oxadiazole-Based Class IIa HDAC Inhibitors for Huntington's Disease” (ACS Med Chem Lett, 2021).

Data set [1] concerns the target Histone deacetylase 2 (Homo sapiens, UniProt Q92769). The data set can be described thus: Inhibition of HDAC2 (unknown origin) using Ac-Arg-Gly-Lys(Ac) as substrate by fluorogenic assay.
In data set [2] the target is T1, Histone deacetylase 4 (Homo sapiens, UniProt P56524). The data set can be described thus: Inhibition of HDAC4 (unknown origin) using Boc Lys(TFA) as substrate by fluorogenic assay. The gist of the method:
(§1)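 Biochemical HDAC isoform assay with the artificial fluorogenic substrate Boc-Lys-(TFA)-AMC, which is specific to class IIa enzymes and HDAC8. IC50 taken as the geometric mean of three experiments.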

Data set [3] is described as follows: Toxicity in CBAxC57BL/6J mouse assessed as effect on seizure at 10 to 100 mg/kg, po bid for 14.5 days. The format is organism-based. The following applies: in vivo, 348 h, dose 10-100 mg/kg, time 14.5 day. In a few lines: (§2)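 R6/2 HD mice and wild-type littermates, male and female, were dosed orally b.i.d. at 10, 30 or 100 mg/kg or with vehicle for 14.5 days. Vehicle was 10% (w/v) hydroxypropyl-β-cyclodextrin in 50 mM citrate buffer. Body weight, body temperature, passive observations and active manipulation scores were recorded. Blood and brain were collected 2 h after the final dose.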

The nature of data set [4]: Metabolic stability of the compound in C57BL/6 mouse plasma at 5 uM measured for 60 mins by LC-MS/MS analysis. The format is ADME, cell-free. The following applies: 1 h.
The target in data set [5] is Cytochrome P450 3A4 (Homo sapiens, UniProt P08684). Briefly: Inhibition of CYP3A4 in human liver microsomes using midazolam as substrate incubated for 15 mins by LC-MS/MS analysis. The format is ADME. (In general: Liver microsomes are a subcellular fraction often used to study metabolism.)
Sequence of Cytochrome P450 3A4 (P08684 whole entry): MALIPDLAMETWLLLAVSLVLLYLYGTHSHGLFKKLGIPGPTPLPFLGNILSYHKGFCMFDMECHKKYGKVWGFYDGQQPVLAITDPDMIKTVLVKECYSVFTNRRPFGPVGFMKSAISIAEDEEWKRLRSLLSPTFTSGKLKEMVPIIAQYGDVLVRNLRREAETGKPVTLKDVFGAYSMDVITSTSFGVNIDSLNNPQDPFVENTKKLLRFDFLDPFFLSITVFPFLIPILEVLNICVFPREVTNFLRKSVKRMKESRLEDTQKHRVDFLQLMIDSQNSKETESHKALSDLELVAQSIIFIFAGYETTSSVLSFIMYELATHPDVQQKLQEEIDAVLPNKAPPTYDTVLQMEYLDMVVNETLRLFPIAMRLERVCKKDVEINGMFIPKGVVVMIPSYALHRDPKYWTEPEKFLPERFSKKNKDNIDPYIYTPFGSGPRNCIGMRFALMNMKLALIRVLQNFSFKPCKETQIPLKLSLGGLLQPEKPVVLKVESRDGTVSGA
A short description of data set [6]: Toxicity in CBAxC57BL/6J mouse assessed as effect on flat body posture at 10 to 100 mg/kg, po bid for 14.5 days. The format is organism-based. The conditions noted are these: in vivo, 348 h, dose 10-100 mg/kg, time 14.5 day. In a few lines:
as §2

The nature of data set [7]: Oral bioavailability in C57BL/6J mouse at 11.5 mg/kg administered via gavage by LC-MS/MS analysis. The following applies: in vivo. It counts as ADME, organism-based. In a few lines:
(§3)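 Fed male C57Bl/6 mice dosed once intravenously at 3.3 mg/kg and by oral gavage at 11.5 mg/kg. Compound levels were quantified to derive PK parameters.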

Data set [8] in a line: Inhibition of Class 2A HDAC in human HEK293 cells using Boc-Lys(TFA) as substrate by fluorogenic assay. It counts as cell-based.
The nature of data set [9]: In vivo inhibition of Class 1/2B HDAC in CBAxC57BL/6J mouse brain assessed as increase in global pan-acetylation at >=10 mg/kg, po bid for 14.5 days by dot blot technique. It counts as organism-based. The conditions noted are these: 348 h, time 14.5 day. The gist of the method: (§4)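 R6/2 and wild-type littermate mice of both sexes were dosed orally b.i.d. for 14.5 days with 10, 30 or 100 mg/kg or vehicle (10% w/v hydroxypropyl-β-cyclodextrin in 50 mM citrate buffer). Half-brains were collected 2 h after the last dose. Dot blots measured global and H4K12 acetylation; Western blots measured H3, H4 and tubulin acetylation. Genotypes were pooled.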

The nature of data set [10]: Toxicity in CBAxC57BL/6J mouse assessed as effect on shivering at 10 to 100 mg/kg, po bid for 14.5 days. It counts as organism-based. The following applies: in vivo, 348 h, dose 10-100 mg/kg, time 14.5 day. In a few lines:
as §2

Data set [11] can be described thus: Volume of distribution in C57BL/6J mouse at 3.3 mg/kg, iv by LC-MS/MS analysis. The conditions noted are these: in vivo. It counts as ADME, organism-based. In a few lines: as §3
The nature of data set [12]: Unbound fraction in mouse blood by equilibrium dialysis method. It counts as ADME, tissue-based. In a few lines: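 Compound added to mouse blood; unbound fraction determined by equilibrium dialysis.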
(In general: In equilibrium dialysis free small molecules cross a membrane that holds back macromolecules.)

For data set [13], the target named is T1, Histone deacetylase 4. The data set can be described thus: Inhibition of Class 2A HDAC4 in human Jurkat E6.1 cells using Boc-Lys-(TFA)-AMC as substrate by fluorogenic assay. It counts as cell-based. In a few lines:
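Whole-cell assay in Jurkat E6.1 cells with artificial fluorogenic substrates: Boc-Lys-(TFA)-AMC for class IIa/HDAC8 activity, which in this line is mostly HDAC4, and Boc-Lys-(Ac)-AMC for class I/IIb activity. IC50 given as the geometric mean of three experiments.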

For data set [14], the target named is Cytochrome P450 2C8 (Homo sapiens, UniProt P10632). Briefly: Inhibition of CYP2C8 in human liver microsomes using amodiaquine as substrate incubated for 15 mins by LC-MS/MS analysis. The format is ADME.
Sequence of Cytochrome P450 2C8 (P10632 whole entry): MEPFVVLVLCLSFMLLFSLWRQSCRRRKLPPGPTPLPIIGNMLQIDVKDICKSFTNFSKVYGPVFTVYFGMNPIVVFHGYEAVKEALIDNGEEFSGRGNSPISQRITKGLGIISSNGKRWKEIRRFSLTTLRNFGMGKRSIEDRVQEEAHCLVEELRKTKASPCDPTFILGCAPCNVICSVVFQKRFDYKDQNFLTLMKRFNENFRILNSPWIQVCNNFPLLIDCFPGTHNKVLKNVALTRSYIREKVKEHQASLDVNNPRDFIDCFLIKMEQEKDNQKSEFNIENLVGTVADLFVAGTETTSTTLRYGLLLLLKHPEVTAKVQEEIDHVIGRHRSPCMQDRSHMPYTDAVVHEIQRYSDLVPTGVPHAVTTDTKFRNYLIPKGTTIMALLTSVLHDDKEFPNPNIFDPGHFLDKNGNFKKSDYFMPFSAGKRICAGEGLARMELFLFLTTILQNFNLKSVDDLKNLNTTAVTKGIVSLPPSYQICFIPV
The target in data set [15] is Muscarinic acetylcholine receptor M4 (Homo sapiens, UniProt P08173). Briefly: Displacement of [3H]4-DAMP from human recombinant M4 receptor incubated for 1 hr by radiometric scintillation counting analysis. Background: In a radioligand displacement assay an active substance lowers the binding of a labelled ligand.
Sequence of Muscarinic acetylcholine receptor M4 (P08173 whole entry): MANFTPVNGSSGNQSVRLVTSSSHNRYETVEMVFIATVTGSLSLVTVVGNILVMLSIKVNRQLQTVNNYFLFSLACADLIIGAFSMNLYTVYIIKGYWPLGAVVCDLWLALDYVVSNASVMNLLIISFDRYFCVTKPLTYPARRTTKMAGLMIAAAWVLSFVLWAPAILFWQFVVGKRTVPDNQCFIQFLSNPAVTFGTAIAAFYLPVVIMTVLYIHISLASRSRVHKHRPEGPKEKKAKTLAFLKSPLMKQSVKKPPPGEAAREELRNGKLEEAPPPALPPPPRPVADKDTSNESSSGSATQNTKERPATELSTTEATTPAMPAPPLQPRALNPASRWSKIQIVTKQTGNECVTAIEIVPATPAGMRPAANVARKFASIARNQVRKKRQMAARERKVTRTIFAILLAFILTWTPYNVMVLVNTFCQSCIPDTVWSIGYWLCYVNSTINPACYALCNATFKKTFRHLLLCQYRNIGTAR
The target in data set [16] is Muscarinic acetylcholine receptor M4 (Homo sapiens) (UniProt P08173). Briefly: Displacement of [3H]4-DAMP from human recombinant M4 receptor at 10 uM incubated for 1 hr by radiometric scintillation counting analysis. In a few lines:
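Broad selectivity panel of binding, cellular, functional and enzymatic assays run by a contract lab. Each test was done at a single 10 μM concentration and reported as percent inhibition.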

Data set [17] can be described thus: Metabolic stability of the compound in human plasma. It counts as ADME, cell-free.
The target in data set [18] is T2, Histone deacetylase 8 (Homo sapiens, UniProt Q9BY41).
T2 sequence (Q9BY41 whole entry): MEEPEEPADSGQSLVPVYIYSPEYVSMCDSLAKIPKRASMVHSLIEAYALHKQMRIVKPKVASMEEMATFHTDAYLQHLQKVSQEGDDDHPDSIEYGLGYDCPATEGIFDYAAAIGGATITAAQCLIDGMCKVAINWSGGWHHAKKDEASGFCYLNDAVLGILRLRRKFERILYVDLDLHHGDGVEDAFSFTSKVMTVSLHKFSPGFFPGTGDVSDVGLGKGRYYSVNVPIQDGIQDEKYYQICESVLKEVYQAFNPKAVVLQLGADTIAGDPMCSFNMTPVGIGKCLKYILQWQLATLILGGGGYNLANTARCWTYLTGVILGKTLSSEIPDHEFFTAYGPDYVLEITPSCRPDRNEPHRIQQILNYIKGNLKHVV
The data set can be described thus: Inhibition of HDAC8 (unknown origin) using Boc-Lys(TFA) as substrate by fluorogenic assay. The gist of the method:
as §1

Data set [19] in a line: In vivo inhibition of Class 1 HDAC in CBAxC57BL/6J mouse brain assessed as increase in histone H4 acetylation at 30 to 100 mg/kg, po bid for 14.5 days by western blot analysis. The following applies: 348 h, dose 30-100 mg/kg, time 14.5 day. It counts as organism-based. In a few lines: as §4
Data set [20] is described as follows: In vivo inhibition of Class 1 HDAC in CBAxC57BL/6J mouse brain assessed as increase in H4K12 acetylation at 30 to 100 mg/kg, po bid for 14.5 days by dot blot technique. It counts as organism-based. The conditions noted are these: 348 h, dose 30-100 mg/kg, time 14.5 day. The gist of the method:
as §4

Data set [21] is described as follows: In vivo inhibition of Class 1/2B HDAC in C57BL/6J mouse brain assessed as increase in global pan-acetylation at 10 mg/kg, po administered via gavage measured after 2 hrs by dot blot technique. The format is organism-based. In a few lines: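 Mice received single oral gavage doses of 10, 30 or 100 mg/kg, and brains were sampled from 0.25 to 12 h. Brain compound levels were measured by LC-MS/MS. Dot blots read H4K12 acetylation normalized to histone H4, or pan-acetyl-lysine normalized to tubulin.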

Data set [22] is described as follows: Toxicity in CBAxC57BL/6J mouse assessed as effect on provoked biting at 10 to 100 mg/kg, po bid for 14.5 days. It counts as organism-based. The following applies: in vivo, 348 h, dose 10-100 mg/kg, time 14.5 day. The gist of the method: as §2
Data set [23] has as its target Histone deacetylase 5 (Homo sapiens, UniProt Q9UQL6). Briefly: Inhibition of HDAC5 (unknown origin) using Boc Lys(TFA) as substrate by fluorogenic assay. In a few lines: as §1
The nature of data set [24]: Stability of the compound in simulated gastric fluid at 10 uM at pH 1.2 incubated for 4 hrs by LC-MS/MS analysis.

Molecules are shown by their SMILES. Where only a bound is given, the exact number is not on record here.

T1 sequence (P56524 whole entry, canonical isoform): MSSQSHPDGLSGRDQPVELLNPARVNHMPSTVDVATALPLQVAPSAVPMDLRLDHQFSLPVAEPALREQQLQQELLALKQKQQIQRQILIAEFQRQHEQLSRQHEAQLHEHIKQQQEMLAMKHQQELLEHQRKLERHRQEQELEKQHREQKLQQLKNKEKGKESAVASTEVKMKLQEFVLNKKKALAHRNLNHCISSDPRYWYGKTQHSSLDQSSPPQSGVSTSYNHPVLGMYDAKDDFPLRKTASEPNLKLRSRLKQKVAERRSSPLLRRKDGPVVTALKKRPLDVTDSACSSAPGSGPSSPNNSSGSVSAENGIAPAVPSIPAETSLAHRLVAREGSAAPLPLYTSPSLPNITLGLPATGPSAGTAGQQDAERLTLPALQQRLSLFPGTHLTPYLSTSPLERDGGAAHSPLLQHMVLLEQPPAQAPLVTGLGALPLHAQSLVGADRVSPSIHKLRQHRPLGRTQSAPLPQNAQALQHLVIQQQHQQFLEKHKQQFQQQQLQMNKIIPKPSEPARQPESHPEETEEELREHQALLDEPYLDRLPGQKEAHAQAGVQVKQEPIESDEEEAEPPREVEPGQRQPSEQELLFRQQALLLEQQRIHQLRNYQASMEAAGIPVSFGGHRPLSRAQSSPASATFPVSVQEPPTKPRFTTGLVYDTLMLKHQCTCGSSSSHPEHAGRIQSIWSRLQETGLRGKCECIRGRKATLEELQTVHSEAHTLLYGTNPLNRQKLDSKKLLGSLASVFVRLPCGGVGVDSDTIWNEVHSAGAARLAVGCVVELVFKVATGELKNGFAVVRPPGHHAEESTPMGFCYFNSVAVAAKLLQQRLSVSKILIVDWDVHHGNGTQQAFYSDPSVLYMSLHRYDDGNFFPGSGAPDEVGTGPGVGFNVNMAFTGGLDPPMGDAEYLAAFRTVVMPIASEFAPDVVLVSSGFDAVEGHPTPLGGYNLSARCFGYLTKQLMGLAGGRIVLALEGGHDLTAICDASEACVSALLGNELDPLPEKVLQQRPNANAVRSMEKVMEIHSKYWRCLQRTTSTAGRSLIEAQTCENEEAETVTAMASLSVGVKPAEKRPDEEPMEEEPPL
Sequence of Muscarinic acetylcholine receptor M4 (Homo sapiens) (P08173 whole entry): as the sequence (P08173 whole entry) above
Sequence of Histone deacetylase 2 (Q92769 whole entry): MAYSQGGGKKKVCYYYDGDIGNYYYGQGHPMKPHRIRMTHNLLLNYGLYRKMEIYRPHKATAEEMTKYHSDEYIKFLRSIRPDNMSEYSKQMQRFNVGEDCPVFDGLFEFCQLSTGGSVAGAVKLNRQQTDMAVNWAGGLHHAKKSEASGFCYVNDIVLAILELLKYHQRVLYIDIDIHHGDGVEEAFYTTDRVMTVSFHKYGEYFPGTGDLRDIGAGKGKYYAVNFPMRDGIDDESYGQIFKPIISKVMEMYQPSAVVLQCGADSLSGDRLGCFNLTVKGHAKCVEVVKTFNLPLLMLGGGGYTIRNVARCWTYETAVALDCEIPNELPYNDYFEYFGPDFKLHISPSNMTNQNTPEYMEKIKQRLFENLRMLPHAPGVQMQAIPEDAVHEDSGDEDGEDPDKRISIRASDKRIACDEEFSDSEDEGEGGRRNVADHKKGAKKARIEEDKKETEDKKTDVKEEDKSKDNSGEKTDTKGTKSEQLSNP
Sequence of Histone deacetylase 5 (Q9UQL6 whole entry): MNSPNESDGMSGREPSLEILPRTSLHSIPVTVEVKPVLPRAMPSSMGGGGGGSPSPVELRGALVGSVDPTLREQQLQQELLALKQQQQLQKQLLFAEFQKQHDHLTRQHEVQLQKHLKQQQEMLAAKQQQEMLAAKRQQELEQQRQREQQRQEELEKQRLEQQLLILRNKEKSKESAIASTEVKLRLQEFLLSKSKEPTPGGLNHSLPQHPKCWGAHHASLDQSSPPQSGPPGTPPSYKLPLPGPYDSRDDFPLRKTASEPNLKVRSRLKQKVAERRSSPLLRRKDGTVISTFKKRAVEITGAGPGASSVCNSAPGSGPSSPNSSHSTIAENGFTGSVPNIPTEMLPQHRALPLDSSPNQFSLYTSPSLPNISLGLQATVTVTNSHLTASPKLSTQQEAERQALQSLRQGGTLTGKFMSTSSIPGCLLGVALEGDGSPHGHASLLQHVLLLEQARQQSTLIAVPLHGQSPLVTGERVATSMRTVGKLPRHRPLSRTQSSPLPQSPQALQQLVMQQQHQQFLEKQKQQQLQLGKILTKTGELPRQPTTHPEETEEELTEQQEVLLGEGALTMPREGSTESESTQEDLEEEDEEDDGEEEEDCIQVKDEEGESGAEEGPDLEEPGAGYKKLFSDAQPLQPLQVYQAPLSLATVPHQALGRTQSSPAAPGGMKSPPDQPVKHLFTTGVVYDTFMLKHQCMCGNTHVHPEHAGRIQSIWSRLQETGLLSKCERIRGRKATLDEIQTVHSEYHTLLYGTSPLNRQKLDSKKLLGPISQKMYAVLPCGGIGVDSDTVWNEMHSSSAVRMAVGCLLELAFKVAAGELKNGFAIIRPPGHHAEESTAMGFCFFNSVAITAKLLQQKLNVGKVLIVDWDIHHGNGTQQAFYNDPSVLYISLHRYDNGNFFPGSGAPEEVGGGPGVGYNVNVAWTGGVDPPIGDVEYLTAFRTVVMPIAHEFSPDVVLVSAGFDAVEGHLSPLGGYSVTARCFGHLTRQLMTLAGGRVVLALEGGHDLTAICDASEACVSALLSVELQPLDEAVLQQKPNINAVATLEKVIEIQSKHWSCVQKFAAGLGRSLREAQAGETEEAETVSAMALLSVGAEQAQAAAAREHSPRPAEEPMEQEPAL

In general, IC50 refers to the concentration that inhibits the measured activity by half. For orientation: bioavailability means the share of a dose that reaches the circulation, judged against a reference dose that is usually intravenous. Low values mean little systemic uptake, high ones much systemic uptake. As usually defined, the Vd is the apparent volume that relates the amount in the body to the concentration in plasma or blood. The low end stands for little distribution into tissue, the high end for wide distribution into tissue. The fraction unbound is the share of the substance not bound to proteins or other matrix. A lower fraction unbound goes with extensive binding. The term Kd denotes the constant that tells how readily two partners part at equilibrium. Broadly, the inhibition is the percentage by which the read-out fell short of the control. As for `C[C@H](CN1CCC[C@@H]1C)NC(=O)c1ccc(-c2noc(C(F)(F)F)n2)cc1`, the IC50 is 27000 nM in data set [1]; 10 nM in data set [2]; greater than 50000 nM in data set [5]; 10 nM in data set [8]; 40 nM in data set [13]; greater than 50000 nM in data set [14]. The half-maximal inhibitory concentration (IC50) in [18] was 2000 nM; in data set [23], 20 nM. Besides, the Activity result in data set [3] is on record as “Non-Toxic”; in [6] it was “Non-Toxic”; in [9] it was “Toxic”; in data set [10], “Non-Toxic”; in data set [19] it was “Toxic”; in data set [20], “Toxic”. Besides, the Activity entry in data set [21] is “Toxic”; in [22], “Non-Toxic”. Also, the Stabilty entry in [4] and in data set [17] was “Stable” throughout. In data set [7], the bioavailability is 100%. The Vd in data set [11] was 3.8 L/kg. Besides, the unbound share (fraction unbound) in data set [12] amounted to 0.73. The Kd in [15] was greater than 5000 nM. In data set [16], the inhibition was greater than 80%. Also, in data set [24], the Stability entry is reported as “Stable”.
